Bioassay records (PubChem)
HUVEC prolif 384: inhibitors of human endothelial cell proliferation. HUVEC proliferation, CellTiter-Glo luminescence, 72 h; stronger effect = lower value. viability, % at 10 µM (by protocol). 86,000 tested, 1.1% active;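 active = viability at or below 30%; inactive = viability above 30%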
Ecoli tolC: blocks growth of E. coli BW25113 tolC mutant | 65,000 tested, 2.2% active | growth inhibition, % at 10 µM (by protocol) | OD615 | AID 573;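 active = growth inhibition at or above a cutoff equal to the mean over every tested compound plus 3 SD, cut at about 60% in these data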;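 also: growth measured after 20 h incubation at 37 °C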
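signal = optical density read at 615 nm | test system = E. coli ΔtolC::kan strain BW25113 | timing = 20 h compound exposure of bacteria at 37 °C | buffer or medium = LB medium plus 50 µg/mL kanamycin | compound dosing = 10 µM final, single dose | evaluation = % inhibition of E. coli growth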
Jurkat viability: cytotoxicity toward Jurkat cells; 56,000 tested, 1.2% active; Jurkat E6.1 viability, ATP luminescence, 48 h; inhibition, % at 4 µM;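 active = inhibition above the mean inhibition of all tested compounds plus 3 SD, cut at about 28% in these data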
E coli WT exp: growth inhibitors of E. coli BW25113 wild type; OD600 absorbance; growth inhibition, % at 100 µM; 98,000 tested, 0.15% active; AID 710;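 active = growth inhibition above about 50% at one test dose, limit read from the data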;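 also: growth measured after 20 h incubation at 37 °C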
Lung fibro prol: blocks proliferation of human lung fibroblasts. 85,000 tested, 1.1% active. LL 47 human lung fibroblast viability, ATP luminescence; stronger effect = lower value. viability, % at 10 µM;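 active = viability at or below 50% in the single dose screen; inactive = viability above 50%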;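 also: compound exposure lasted 72 h before the ATP readout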
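Test system: LL 47 human lung fibroblasts / Incubation: 72 h compound exposure at 37 °C after overnight plating / Technique: luminescent ATP detection, CellTiter-Glo / Compound dosing: 0.1% DMSO in all compound wells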
H69AR growth 86K: blocks growth of human H69AR lung tumor cells | H69AR lung tumor viability, ATP luminescence, 72 h; stronger effect = lower value | 85,000 tested, 6% active | viability, % at 10 µM | AID 598;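 active = viability at or below 40%; inactive = viability above 40%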;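 also: multidrug resistant small cell line overexpressing MRP-1 efflux transporter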
Of the large screens only hits and unclear results are named; the others gave an inactive call. Hits are enriched below; roughly 6.4% of the tested compounds scored in any of these assays.

O=C(c1ccc(Cn2c(=O)[nH]c3ccccc3c2=O)cc1)N1CCN(c2ccc(Cl)cc2)CC1	H69AR growth 86K 36.5
Cn1c(=O)c2c(nc(OCc3ccc4c(c3)OCO4)n2Cc2ccccc2Cl)n(C)c1=O	none (no result: HUVEC prolif 384, Ecoli tolC, Jurkat viability, Lung fibro prol, H69AR growth 86K)
O=c1c2c3nc4ccccc4nc3n(/N=C/c3ccco3)c2ncn1CCC1=CCCCC1	HUVEC prolif 384 28.7 (no result: E coli WT exp)
COc1ccc(C(=O)NCCCN2CCOCC2)cc1OC	none (no result: Ecoli tolC, Jurkat viability)
CC(=O)NS(=O)(=O)c1cccnc1Nc1ccc(Cl)cc1	none (no result: HUVEC prolif 384, Ecoli tolC, Jurkat viability, Lung fibro prol, H69AR growth 86K)
COc1ccc(CCNc2ncnc3c2oc2ccccc23)cc1OC	Jurkat viability 83.8
CCN1N=C(c2cc(Cl)sc2Cl)CSC1=O	none (no result: Ecoli tolC, Jurkat viability, E coli WT exp)
CCOc1ccc2[nH]c(=O)c(CN(Cc3ccco3)C(CC)c3nnnn3Cc3ccccc3)cc2c1 (configuration not stated)	H69AR growth 86K 2.4
COc1ccccc1N1CCN(C(=O)c2oc3ccccc3c2C)CC1	H69AR growth 86K 18 (no result: E coli WT exp)
C=CCn1c(=O)c2ccccc2n2c(SCc3c(C(=O)OCC)oc4ccccc34)nnc12	none (no result: E coli WT exp)
O=C(COc1ccc(Cl)cc1Cl)NCc1ccncc1	H69AR growth 86K 26.9 (no result: Lung fibro prol)
CCOC(=O)c1cccc(NC(=O)CSc2nnc(C3CCCCC3)n2CC)c1	none
Cc1ccc2c(c1)cc1c(=O)[nH]ncn12	none (no result: HUVEC prolif 384, Ecoli tolC, Jurkat viability, Lung fibro prol, H69AR growth 86K)
O=C(NCc1ccc2c(c1)OCO2)c1cc(S(=O)(=O)N2CCCCC2)ccc1F	none
COc1ccc(NC(=O)/C(Cl)=C(/Cl)S(=O)(=O)Cc2ccccc2)cn1	Lung fibro prol 4.7, H69AR growth 86K 1.9 (no result: Ecoli tolC, Jurkat viability)
FCCCOc1ccc(/C=N/OCc2ccc(Cl)cc2)cc1	none (no result: HUVEC prolif 384, Ecoli tolC, Jurkat viability, Lung fibro prol, H69AR growth 86K)
CCOc1ccc(NC(=O)CN2CCN(CC(=O)c3ccc(OCC)cc3)CC2)cc1	none
O=C(OCn1ncc(Br)c(Br)c1=O)c1ccc(F)cc1	HUVEC prolif 384 2.3, Lung fibro prol 1.9, H69AR growth 86K 1.8 (no result: Ecoli tolC, Jurkat viability)
CC1(c2ccc(Cl)cc2Cl)OCC(Cn2ccnc2)O1 (configuration not stated)	H69AR growth 86K 33.8
O=C1c2ccccc2-c2onc3ccc(Oc4ccccc4)c1c23	HUVEC prolif 384 4.4, Lung fibro prol 2.8, H69AR growth 86K 2.1 (no result: Ecoli tolC, Jurkat viability, E coli WT exp)
CCCCOc1ccc(C(=O)C(CN2CCOCC2)c2ccccc2)cc1 (configuration not stated)	HUVEC prolif 384 2.3, H69AR growth 86K 1.0 (no result: Ecoli tolC, Jurkat viability, E coli WT exp)
Nc1ccc(Nc2nc(-c3ccncc3)cs2)cc1	H69AR growth 86K 37 (no result: Ecoli tolC, Jurkat viability)
OC1CCCN(Cc2ccc3ccc4cccc5ccc2c3c45)C1 (configuration not stated)	HUVEC prolif 384 2.4, Lung fibro prol 49 (no result: Ecoli tolC, Jurkat viability)
Cc1c(C(=O)NCc2cccnc2)oc2ccc(S(=O)(=O)N3CC(C)CC(C)C3)cc12 (configuration not stated)	none
CC(CN1CCOCC1)OC(=O)C(c1ccccc1)c1ccccc1 (configuration not stated)	none (no result: Ecoli tolC, Jurkat viability, E coli WT exp)
O=C(Cc1nc2ccccc2[nH]1)NCc1ccco1	none
CCOc1ccc(-n2c(C)nnc2SCC(=O)N(CC)CC)cc1	none (no result: Ecoli tolC, Jurkat viability)
O=S(=O)(Nc1nnc(-c2ccccc2)s1)c1ccc(Cl)cc1	Ecoli tolC 87
CC1CCN(c2ccc(NC(=S)NC(=O)c3ccc(-c4cccc([N+](=O)[O-])c4)o3)cc2)CC1	H69AR growth 86K 24.7 (no result: Ecoli tolC, Jurkat viability)
CC(C)NC(=O)c1noc2cc([N+](=O)[O-])ccc12	none (no result: HUVEC prolif 384, Ecoli tolC, Jurkat viability, Lung fibro prol, H69AR growth 86K)
O=C(Nc1ncc(Cc2cccc(Cl)c2)s1)c1cccs1	H69AR growth 86K 35 (no result: Ecoli tolC, Jurkat viability)
Clc1cccc2sc(-c3nnc(-c4ccccc4)o3)c(Cl)c12	none (no result: Ecoli tolC, Jurkat viability, E coli WT exp)
Cc1cccc(-c2c3c(=O)n(C)c(=O)n(C)c3cn2C2CCCCC2)c1	H69AR growth 86K 22.7 (no result: Ecoli tolC, Jurkat viability)
Cc1c(C(=O)N2CCc3ccccc3C2)sc2nc(-c3ccccc3)cn12	Ecoli tolC 67.4
CCOC(=O)c1ccccc1NS(=O)(=O)c1ccc(OCC)cc1	H69AR growth 86K 12.7 (no result: Ecoli tolC, Jurkat viability)
CCCc1cc(C(=O)Cc2ccc(C(=O)OCC)o2)c(O)cc1O	Ecoli tolC 65.5
COc1ccc(C(=O)CCN2CCCCCC2)cc1	none (no result: HUVEC prolif 384, Jurkat viability, Lung fibro prol, H69AR growth 86K)
CC1(C)CC(=O)c2sc(NC(=O)c3ccc4ncsc4c3)nc2C1	none (no result: Ecoli tolC, Jurkat viability)
CC(=O)Nc1ccc(NC(=O)c2ccccc2CC[N+](=O)[O-])cc1	none (no result: HUVEC prolif 384, Ecoli tolC, Jurkat viability, Lung fibro prol, H69AR growth 86K)
CN1C(=O)NC(c2cccc(O)c2)C(C(=O)c2cccs2)C1(O)C(F)(F)F (configuration not stated)	E coli WT exp 75
COc1cc(C2C(C#N)=C(N)Oc3cc(N(C)C)ccc32)cc2c1OCO2 (configuration not stated)	H69AR growth 86K 26.6
CCCn1c(SCC(=O)Nc2sc(C)c(C)c2C(=O)OC)nc2c1c(=O)n(C)c(=O)n2C	none (no result: E coli WT exp)
COc1cccc(OCc2nc3ncc(Br)cc3[nH]2)c1	Jurkat viability 64.6, Lung fibro prol 47.3, H69AR growth 86K 24.9
COc1cc(C)c(Cl)cc1S(=O)(=O)NCc1ccncc1	Jurkat viability 67
CCOC(=O)c1c(N2C(=O)C3CC(C)=C(C)CC3C2=O)sc(C)c1C (configuration not stated)	none (no result: Ecoli tolC, Jurkat viability)
COc1ccccc1N1CCN(C(=O)c2ccc(Br)s2)CC1	HUVEC prolif 384 3.9 (no result: Jurkat viability)
CCCCCCn1c(C)nc2c(c1=O)c1nc3ccccc3nc1n2/N=C/c1ccco1	HUVEC prolif 384 17.8, H69AR growth 86K 3.8 (no result: Ecoli tolC, Jurkat viability)
CCc1cc(C(=O)COc2ccccc2F)c(O)cc1O	Ecoli tolC 100.0
O=C(Cc1cccs1)N/N=C/C(Br)=C/c1ccccc1	none (no result: HUVEC prolif 384, Ecoli tolC, Jurkat viability, Lung fibro prol, H69AR growth 86K)
CCn1cc(C(=O)NCc2ccc3c(c2)OCO3)c(=O)c2cc(F)c(N3CCN(C(=O)c4ccco4)CC3)cc21	HUVEC prolif 384 16, E coli WT exp 73, H69AR growth 86K 0.1 (no result: Ecoli tolC, Jurkat viability)
CCOCC(=O)Nc1cccc(OC)c1	H69AR growth 86K 28.2
CCc1nnc(NC(=O)CSc2nc3cccnc3n2Cc2ccccc2)s1	none (no result: Ecoli tolC, Jurkat viability, E coli WT exp)
CCOc1ccc(NC(=O)CN2CCN(CC(=O)Nc3ccc(F)cc3)CC2)cc1	H69AR growth 86K 30.3
COc1ccc(-c2cc(C(F)(F)F)nc(SCC(=O)Nc3cc(C)on3)n2)cc1	none
Cn1c(C(=O)NCCCN2CCOCC2)cc2c(=O)n(C)c3ccccc3c21	none
O=c1c(-c2ccccc2)[n+]([O-])c2ccccc2n1O	none
